≈ marks a conversion by molar mass, not a printed value. Calls of active or inactive are those of the source. The calls are words filed in the database; no cut-off is given here. Residues, ends and D or L forms follow the SMILES beside them. *: point of attachment. βNA = c1ccc2cc(N*)ccc2c1
Legend:
Escherichia coli [1] = assay: Antibacterial activity against Escherichia coli transformed with plasmid carrying MG1655 deltaBC/pXYM by p-iodonitrotetrazolium chloride colorimetric assay; type: functional
Outline: (§1)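 Two-fold broth microdilution in Mueller-Hinton broth, read by p-iodonitrotetrazolium chloride colorimetric assay. MIC is the lowest concentration giving no visible growth. MG1655 ΔacrB ΔtolC strains carrying pABM or pXYM were always cultured with 100 μg/mL ampicillin and 1 mM IPTG. Medium, inoculum and 1% DMSO (final) served as negative control.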

Escherichia coli [2] = assay: Antibacterial activity against Escherichia coli AG102 overexpressing AcrAB-TolC by p-iodonitrotetrazolium chloride colorimetric assay; type: functional; outline: as §1
Escherichia coli [3] = assay: Antibacterial activity against Escherichia coli transformed with plasmid carrying MG1655 deltaBC/pABM by p-iodonitrotetrazolium chloride colorimetric assay; type: functional; outline: as §1
Escherichia coli [4] = assay: Inhibition of AcrAB-TolC pump in Escherichia coli AG100 assessed as increase in intracellular H33342 fluorescence at 15.6 ug/ml after 60 mins by efflux inhibition assay; type: cell-based
Outline: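 AG100 (wild-type K-12) or AG100A (ΔacrAB) cells were grown in Luria broth at 37 °C and 200 rpm to OD600 1.0, PBS-washed and diluted to OD600 0.3. Cells took up 2.5 μM Hoechst 33342 with 22 mM glucose at 37 °C for about 30 min, then compound (0.06–64 μg/mL) or PAβN (15.6 μg/mL) was added. Fluorescence (Ex 350/Em 460 nm) was followed for 60 min and corrected for background. The last four time points were compared to dye-only control by ANOVA with Dunnett's test, run in duplicate.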

Row | Structure (SMILES) | MIC (Escherichia coli [1]) | MIC (Escherichia coli [2]) | MIC (Escherichia coli [3]) | inhibition (Escherichia coli [4])
1 | C[C@H]1COc2c(N3CCN(C)CC3)c(F)cc3c(=O)c(C(=O)O)cn1c23.C[C@H]1COc2c(N3CCN(C)CC3)c(F)cc3c(=O)c(C(=O)O)cn1c23.O [LEVOFLOXACIN] | 0.13 µg/mL | 0.13 µg/mL | 0.13 µg/mL | 
2 | CC[C@H]1OC(=O)[C@H](C)[C@@H](O[C@H]2C[C@@](C)(OC)[C@@H](O)[C@H](C)O2)[C@H](C)[C@@H](O[C@@H]2O[C@H](C)C[C@H](N(C)C)[C@H]2O)[C@](C)(O)C[C@@H](C)C(=O)[C@H](C)[C@@H](O)[C@]1(C)O [ERYTHROMYCIN] | 32 µg/mL (≈ 43.6 µM) | 128 µg/mL (≈ 174 µM) | 32 µg/mL (≈ 43.6 µM) | 
3 | CN(C)[C@@H]1C(O)=C(C(N)=O)C(=O)[C@@]2(O)C(O)=C3C(=O)c4c(O)cccc4[C@@](C)(O)[C@H]3C[C@@H]12 [TETRACYCLINE] | 0.25 µg/mL (≈ 0.563 µM) | 8 µg/mL (≈ 18 µM) | 2 µg/mL (≈ 4.5 µM) | 
4 | CCN1CCN(C(=O)N[C@@H](C(=O)N[C@@H]2C(=O)N3[C@@H]2SC(C)(C)[C@@H]3C(=O)O)c2ccccc2)C(=O)C1=O [PIPERACILLIN] | 512 µg/mL (≈ 989 µM) | 4 µg/mL (≈ 7.73 µM) | > 512 µg/mL | 
5 | O=C(N[C@H](CO)[C@H](O)c1ccc([N+](=O)[O-])cc1)C(Cl)Cl [CHLORAMPHENICOL] | 0.75 µg/mL (≈ 2.32 µM) | 24 µg/mL (≈ 74.3 µM) | 24 µg/mL (≈ 74.3 µM) | 
6 | Cc1onc(-c2ccccc2)c1C(=O)N[C@@H]1C(=O)N2[C@@H]1SC(C)(C)[C@@H]2C(=O)O [OXACILLIN] | > 1300 µg/mL | > 650 µg/mL | > 1300 µg/mL | 
7 | O=C(O)c1cn(C2CC2)c2cc(N3CCNCC3)c(F)cc2c1=O [CIPROFLOXACIN] |  | 0.13 µg/mL (≈ 0.392 µM) |  | 
8 | NC[C@H]1O[C@H](O[C@H]2[C@H](O)[C@@H](O[C@H]3O[C@H](CO)[C@@H](O)[C@H](N)[C@H]3O)[C@H](N)C[C@@H]2N)[C@H](O)[C@@H](O)[C@@H]1O [KANAMYCIN] | 0.25 µg/mL (≈ 0.516 µM) | 16 µg/mL (≈ 33 µM) | 2 µg/mL (≈ 4.13 µM) | 
9 | N=C(N)NCCC[C@H](NC(=O)[C@@H](N)Cc1ccccc1)C(=O)Nc1ccc2ccccc2c1 (H-Phe-Arg-βNA) |  |  |  | Active
